These results are taken from ChEMBL document CHEMBL4024793, “Development of Stem-Cell-Mobilizing Agents Targeting CXCR4 Receptor for Peripheral Blood Stem Cell Transplantation and Beyond” (J Med Chem, 2018).

Broadly, the inhibition is the percentage by which the read-out fell short of the control. Usually Cmax stands for the maximum level reached in the sampled fluid or tissue.

Calls of active or inactive are those of the source. No cut-off for these calls is given here.

Data set [1] addresses Muscarinic acetylcholine receptor M2 (Homo sapiens) (UniProt P08172). Nature of the data set: Displacement of [3H]AF-DX 384 from recombinant human Muscarinic M2 receptor at 10 uM after 60 mins by scintillation counting.
Data set [2] is described as follows: Cmax in C57BL/6 mouse at 6 mg/kg, sc measured up to 4 hrs post dose by LC-MS/MS analysis. The class given is ADME, organism-based. Also on record: dose 6 mg/kg, route subcutaneous. The following applies: in vivo. In short, it runs like this: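 Male C57BL/6 mice (23.4–25.4 g), quarantined one week, non-fasted, n = 3; single SC dose of 6 mg/kg in 100% saline. Blood taken by cardiac puncture at 0, 0.03, 0.08, 0.25, 1, 1.5, 2 and 4 h and stored at -80 °C. Plasma analysed by LC–MS/MS; parameters from non-compartmental analysis; mean ± SD.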

The next data set relates to Rattus norvegicus. Nature of the data set: Cardiotoxicity in Sprague-Dawley rat assessed as effect on heart size at 50 mg/kg/day, sc administered for 14 days relative to control. The class given is toxicity, organism-based. The following applies: in vivo, 336 h. In short, it runs like this:
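Non-GLP 14-day repeated-dose study in SD rats given 50 mg/kg/day SC. Major organs (liver, kidney, lung, heart) compared with vehicle for size, weight and colour. Blood analysed for hematological and biochemical parameters.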

A further data set relates to Mus musculus. Nature of the data set: Induction of hematopoietic stem cell mobilization in C57BL/6 mouse PBMC assessed as increase in CFU-GM colonies at 35 mg/kg, sc administered on day 5 post G-CSF addition measured after 2 hrs post dose by colony forming assay. The class given is functional, organism-based. In short, it runs like this: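 Male C57BL/6 mice received G-CSF 100 µg/kg SC daily for 4 days. On day 5 they received G-CSF plus compound SC (6 or 35 mg/kg). Heparinized blood taken 2 h later; PBMCs isolated and cultured in methylcellulose medium for 10–14 days. CFU-GM colonies (aggregates of ≥50 cells) counted under an inverted microscope. 8–12 mice per group; mean ± SEM; t test against G-CSF alone.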

Data set [3] deals with C-X-C chemokine receptor type 6 (Homo sapiens) (UniProt O00574). Kind of data set: Antagonist activity at human CXCR6 at 10 uM preincubated for 30 mins followed agonist addition measured after 30 to 60 mins by cAMP assay. The data set is classed as functional. In short, it runs like this: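 GPCR cAMP assay with a single test concentration of 10 μM; result expressed as percentage inhibition for each chemokine receptor.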
Chain of C-X-C chemokine receptor type 6 (Homo sapiens) (O00574 whole entry, looked up): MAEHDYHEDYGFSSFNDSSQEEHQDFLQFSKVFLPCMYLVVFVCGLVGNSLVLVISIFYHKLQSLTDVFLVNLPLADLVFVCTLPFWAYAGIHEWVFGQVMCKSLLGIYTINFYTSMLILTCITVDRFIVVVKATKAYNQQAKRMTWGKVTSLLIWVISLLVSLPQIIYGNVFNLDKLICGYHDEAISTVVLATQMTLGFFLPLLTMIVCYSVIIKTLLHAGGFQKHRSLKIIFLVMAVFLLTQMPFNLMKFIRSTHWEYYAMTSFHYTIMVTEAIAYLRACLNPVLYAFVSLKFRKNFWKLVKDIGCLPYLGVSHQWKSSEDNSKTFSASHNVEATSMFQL

Chain of Muscarinic acetylcholine receptor M2 (Homo sapiens) (P08172 whole entry): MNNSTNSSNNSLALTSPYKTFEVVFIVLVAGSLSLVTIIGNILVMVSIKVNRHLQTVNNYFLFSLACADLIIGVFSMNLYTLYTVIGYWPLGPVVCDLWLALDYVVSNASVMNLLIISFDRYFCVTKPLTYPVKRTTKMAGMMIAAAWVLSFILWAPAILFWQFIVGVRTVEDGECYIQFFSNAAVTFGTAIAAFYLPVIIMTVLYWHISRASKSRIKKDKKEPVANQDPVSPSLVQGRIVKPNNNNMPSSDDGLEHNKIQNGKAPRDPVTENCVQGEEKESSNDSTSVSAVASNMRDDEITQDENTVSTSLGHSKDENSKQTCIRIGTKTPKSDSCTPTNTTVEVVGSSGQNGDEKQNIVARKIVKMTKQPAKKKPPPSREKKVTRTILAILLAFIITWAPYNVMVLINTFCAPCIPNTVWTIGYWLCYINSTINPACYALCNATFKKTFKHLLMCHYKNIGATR

Consider `Cc1cc(NC2CCN(C(=O)CCNCC(=O)O)CC2)nc(NCc2cn(CCCNCCCNC3CCCCC3)nn2)n1`, for which the inhibition in data set [1] is 70%. This molecule also came in with a Cmax in data set [2] of 16400 ng/mL. For the same molecule, the Activity entry in the data set with Rattus norvegicus is “Non-Toxic”. In the data set on Mus musculus, the result was Active. For the same molecule, in data set [3], the Efficacy was -3.9%.
